Values joined by “and” are separate entries in the source; they are usually repeats but may differ in a detail not shown here. Identical values can stand only once. Like-named read-outs stand apart in the source and are kept apart here.
How the values were obtained:
[1] = Capmatinib/CMN288 pharmacokinetics, inhibition cohort; format: in vivo, human (healthy subjects); details: for AUCinf geometric mean ratio (90%CI) / AUClast geometric mean ratio (90%CI) / Cmax geometric mean ratio (90%CI): itraconazole + capmatinib 200 mg / capmatinib alone
How it was run: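 Inhibition cohort of healthy subjects (n = 27): a single fasted oral 200 mg dose on day 1, then a 4-day washout. Itraconazole 200 mg was given daily on days 5–14, and 200 mg test compound was dosed 1 h after the sixth itraconazole dose (day 10). Plasma was sampled serially to 96 h after each dose and assayed by validated LC-MS/MS (LLOQ ≈1.0 ng/mL). Test/reference ratios are antilogged point estimates with 2-sided 90%CIs.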

[2] = Capmatinib/CMN288 pharmacokinetics, induction cohort; format: in vivo, human (healthy subjects); details: for AUC(0-inf): AUCinf; for AUC(0-t): AUClast; for AUCinf geometric mean ratio (90%CI) / AUClast geometric mean ratio (90%CI) / Cmax geometric mean ratio (90%CI): rifampicin + capmatinib 400 mg / capmatinib alone
How it was run: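 Healthy subjects (induction cohort, n = 26) received a single fasted oral 400 mg dose on day 1, then a 4-day washout. Rifampicin 600 mg was given daily on days 5–13, with 400 mg test compound coadministered with the sixth dose on day 10. Serial plasma was drawn to 72 h after each dose and frozen <–70°C. Parent and metabolite were measured by validated LC-MS/MS (LLOQ ≈1.0 ng/mL). Ratios are antilogged 90%CIs.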

OATP1B1 = details: cited from earlier work
MATE1 = details: read-out: Ki, MATE1 inhibition; in vitro; ref Novartis data on file; cited from earlier work
OATP1B3 = details: cited from earlier work
Safety assessment = format: in vivo, human (healthy subjects)
MATE2K = details: read-out: Ki, MATE2K inhibition; in vitro; ref Novartis data on file; cited from earlier work
[3] = format: in vivo, human (healthy subjects); details: for Maximum increase of serum creatinine concentration from baseline: at 24 hours
How it was run: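 Blood was drawn from healthy subjects at 0, 2, 4, 8, 24, 48 and 72 h after the day-1 single fasted oral dose: 200 mg in the inhibition cohort, 400 mg in the induction cohort. Creatinine and cystatin C were measured in each sample. Change from baseline was summarized descriptively by time point.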

[4] = healthy subjects, used for sample size; cited from earlier work
[5] = therapeutic dose 400 mg twice daily, cited from earlier work
[6] = inhibition cohort, healthy subjects, single oral capmatinib 200 mg + itraconazole 200 mg/day, plasma
[7] = inhibition cohort, healthy subjects, single oral capmatinib 200 mg alone, plasma
[8] = induction cohort, healthy subjects, single oral capmatinib 400 mg + rifampicin 600 mg/day, plasma
[9] = induction cohort, healthy subjects, single oral capmatinib 400 mg alone, plasma
[10] = capmatinib + itraconazole compared to capmatinib alone
[11] = induction cohort N=26 (capmatinib 400 mg, rifampicin 600 mg/day)
[12] = inhibition cohort N=27 (capmatinib 200 mg, itraconazole 200 mg/day)
[13] = single dose 200 mg capmatinib, inhibition cohort
[14] = single dose 400 mg capmatinib, induction cohort
[15] = capmatinib + rifampicin compared to capmatinib alone
[16] = human, plasma, po, adjusted geometric mean, induction cohort, healthy subjects, single oral capmatinib 400 mg + rifampicin 600 mg/day, plasma
[17] = human, plasma, po, geometric mean (geometric CV%), induction cohort, healthy subjects, single oral capmatinib 400 mg + rifampicin 600 mg/day, plasma
[18] = human, plasma, po, mean (CV%), induction cohort, healthy subjects, single oral capmatinib 400 mg + rifampicin 600 mg/day, plasma

CNC(=O)c1ccc(-c2nn3c(Cc4ccc5ncccc5c4)cnc3[nH]c2=O)cc1F [CMN288]
CMN288 AUCinf, geometric mean (geometric CV%) [1, 6]: 4290 (42.3) ng · h/mL
CMN288 AUCinf, mean (CV%) [1, 6]: 4600 (35.7) ng · h/mL
CMN288 AUClast, geometric mean (geometric CV%) [1, 6]: 4260 (43.2) ng · h/mL
CMN288 AUClast, mean (CV%) [1, 6]: 4570 (36.0) ng · h/mL
CMN288 Cmax, geometric mean (geometric CV%) [1, 6]: 590 (63.8) ng/mL
CMN288 Cmax, mean (CV%) [1, 6]: 682 (50.8) ng/mL
CMN288 tmax, median (range) [1, 6]: 2.00 (0.983–4.01) h
MR (AUCinf), metabolite-to-parent drug ratio, mean (CV%) [1, 6]: 0.572 (25.1)
MR (AUClast), metabolite-to-parent drug ratio, mean (CV%) [1, 6]: 0.570 (25.6)
MR (Cmax), metabolite-to-parent drug ratio, mean (CV%) [1, 6]: 0.462 (29.2)
CMN288 AUCinf, geometric mean (geometric CV%) [1, 7]: 3640 (36.6) ng · h/mL
CMN288 AUCinf, mean (CV%) [1, 7]: 3870 (35.5) ng · h/mL
CMN288 AUClast, geometric mean (geometric CV%) [1, 7]: 3580 (37.6) ng · h/mL
CMN288 AUClast, mean (CV%) [1, 7]: 3810 (36.2) ng · h/mL
CMN288 Cmax, geometric mean (geometric CV%) [1, 7]: 665 (48.7) ng/mL
CMN288 Cmax, mean (CV%) [1, 7]: 736 (47.0) ng/mL
CMN288 tmax, median (range) [1, 7]: 1.01 (0.968–6.02) h
MR (AUCinf), metabolite-to-parent drug ratio, mean (CV%) [1, 7]: 0.699 (25.4)
MR (AUClast), metabolite-to-parent drug ratio, mean (CV%) [1, 7]: 0.685 (27.5)
MR (Cmax), metabolite-to-parent drug ratio, mean (CV%) [1, 7]: 0.533 (30.5)
CMN288 AUCinf, geometric mean (geometric CV%) [2, 8]: 5110 (31.9) ng · h/mL
CMN288 AUCinf, mean (CV%) [2, 8]: 5360 (32.1) ng · h/mL
CMN288 AUClast, geometric mean (geometric CV%) [2, 8]: 5070 (32.3) ng · h/mL
CMN288 AUClast, mean (CV%) [2, 8]: 5320 (32.5) ng · h/mL
CMN288 Cmax, geometric mean (geometric CV%) [2, 8]: 1570 (39.8) ng/mL
CMN288 Cmax, mean (CV%) [2, 8]: 1690 (38.1) ng/mL
CMN288 tmax, median (range) [2, 8]: 0.998 (0.924–3.00) h
MR (AUCinf), metabolite-to-parent drug ratio, mean (CV%) [2, 8]: 1.37 (26.0)
MR (AUClast), metabolite-to-parent drug ratio, mean (CV%) [2, 8]: 1.35 (25.0)
MR (Cmax), metabolite-to-parent drug ratio, mean (CV%) [2, 8]: 1.17 (28.9)
CMN288 AUCinf, geometric mean (geometric CV%) [2, 9]: 7420 (28.4) ng · h/mL
CMN288 AUCinf, mean (CV%) [2, 9]: 7710 (30.1) ng · h/mL
CMN288 AUClast, geometric mean (geometric CV%) [2, 9]: 7310 (28.4) ng · h/mL
CMN288 AUClast, mean (CV%) [2, 9]: 7600 (30.2) ng · h/mL
CMN288 Cmax, geometric mean (geometric CV%) [2, 9]: 1500 (41.4) ng/mL
CMN288 Cmax, mean (CV%) [2, 9]: 1610 (39.2) ng/mL
CMN288 tmax, median (range) [2, 9]: 0.994 (0.957–3.00) h
MR (AUCinf), metabolite-to-parent drug ratio, mean (CV%) [2, 9]: 0.634 (25.2)
MR (AUClast), metabolite-to-parent drug ratio, mean (CV%) [2, 9]: 0.627 (25.1)
MR (Cmax), metabolite-to-parent drug ratio, mean (CV%) [2, 9]: 0.492 (30.8)

CNC(=O)c1ccc(-c2cnc3ncc(Cc4ccc5ncccc5c4)n3n2)cc1F [Capmatinib]
Substrate of OATP1B1 (OATP1B1): not a substrate
Ki (MATE1): 280 nM
Substrate of OATP1B3 (OATP1B3): not a substrate
Increase of geometric mean AUCinf with itraconazole [1, 10]: 42%
Increase of geometric mean AUClast with itraconazole [1, 10]: 41%
AUC(0-t) ([1]; human, plasma, po, 200 mg): 5430 ng·h/mL
AUC(0-inf) ([1]; human, plasma, po, AUCinf, geometric mean (geometric CV%), inhibition cohort, healthy subjects, single oral capmatinib 200 mg + itraconazole 200 mg/day, plasma): 7450 ng·h/mL
Cmax ([1]; human, plasma, po, adjusted geometric mean, inhibition cohort, healthy subjects, single oral capmatinib 200 mg + itraconazole 200 mg/day, plasma): 1300 ng/mL
Cmax ([1]; human, plasma, po, geometric mean (geometric CV%), inhibition cohort, healthy subjects, single oral capmatinib 200 mg + itraconazole 200 mg/day, plasma): 1290 ng/mL
Cmax ([1]; human, plasma, po, mean (CV%), inhibition cohort, healthy subjects, single oral capmatinib 200 mg + itraconazole 200 mg/day, plasma): 1410 ng/mL
AUCinf, adjusted geometric mean [1, 6]: 7360 ng·h/mL
AUCinf, mean (CV%) [1, 6]: 7680 (24.3) ng · h/mL
AUClast, adjusted geometric mean [1, 6]: 7340 ng·h/mL
AUClast, mean (CV%) [1, 6]: 7660 (24.5) ng · h/mL
CL/F, geometric mean (geometric CV%) [1, 6]: 26.8 (26.4) L/h
CL/F, mean (CV%) [1, 6]: 27.8 (28.1) L/h
t1/2, geometric mean (geometric CV%) [1, 6]: 6.05 (31.3) h
t1/2, mean (CV%) [1, 6]: 6.34 (32.8) h
tmax, median (range) [1, 6]: 2.00 (0.495–4.01) h
AUCinf, geometric mean (geometric CV%) [1, 7]: 5280 (30.6) ng · h/mL
AUClast, adjusted geometric mean [1, 7]: 5220 ng·h/mL
AUClast, geometric mean (geometric CV%) [1, 7]: 5220 (30.6) ng · h/mL
CL/F, geometric mean (geometric CV%) [1, 7]: 37.9 (30.6) L/h
CL/F, mean (CV%) [1, 7]: 39.6 (33.4) L/h
Cmax, adjusted geometric mean [1, 7]: 1260 ng/mL
Cmax, geometric mean (geometric CV%) [1, 7]: 1260 (46.9) ng/mL
Cmax, mean (CV%) [1, 7]: 1380 (40.4) ng/mL
Tmax, median [1, 7]: 1.00 h
tmax, median (range) [1, 7]: 1.00 (0.505–4.00) h
AUCinf geometric mean ratio (90%CI) [1]: 1.42 (1.33–1.52)
AUClast geometric mean ratio (90%CI) [1]: 1.41 (1.29–1.53)
Cmax geometric mean ratio (90%CI) [1]: 1.03 (0.866–1.22)
AUCinf geometric mean ratio (90%CI) ([1]; listed as capmatinib): 1.42
AUClast geometric mean ratio (90%CI) ([1]; listed as capmatinib): 1.41
Cmax geometric mean ratio (90%CI) ([1]; listed as capmatinib): 1.03
Tmax median difference (minimum to maximum differences) ([1]; itraconazole + capmatinib 200 mg vs capmatinib alone): 0.489 (–3.02 to 3.00) h
Deaths (Safety assessment; either treatment cohort): No deaths were reported
Serious AEs (Safety assessment; either treatment cohort): No serious AEs were reported
AEs suspected to be related to the study treatment (any grade) (Safety assessment; [11]): 10 subjects
Discontinued study treatment due to AEs (Safety assessment; [11]): 1 subjects
AEs suspected to be related to the study treatment (any grade) (Safety assessment; [12]): 13 subjects
Amylase increased, grade 3 (Safety assessment; [12]): 1 subjects
Ki (MATE2K): 290 nM
Change in serum creatinine ([3]; after a single dose of capmatinib, 3-day monitoring): transient increase
Time at which serum creatinine returned to baseline [3, 13]: 48 h
Maximum increase of serum creatinine concentration from baseline [3, 13]: 21%
Time at which serum creatinine returned to baseline [3, 14]: 72 h
Maximum increase of serum creatinine concentration from baseline [3, 14]: 27.3%
Change in serum cystatin C concentration ([3]; single dose capmatinib 200 or 400 mg, both cohorts, 3-day monitoring): no change
Intrasubject coefficient of variation (CV%) for AUC [4]: 22.8%
Intrasubject coefficient of variation (CV%) for Cmax [4]: 29.9%
Decrease of geometric mean AUCinf with rifampicin [2, 15]: 66.5% and 67%
Decrease of geometric mean AUClast with rifampicin [2, 15]: 67.8%
Decrease of geometric mean Cmax with rifampicin [2, 15]: 55.9% and 55%
Tmax ([2]; human, plasma, po, 400 mg): 59.6 min
AUC(0-inf) [2, 16]: 3850 ng·h/mL
AUC(0-inf) [2, 17]: 3890 ng·h/mL
AUC(0-inf) [2, 18]: 4050 ng·h/mL
AUC(0-t) [2, 16]: 3720 ng·h/mL
AUC(0-t) [2, 17]: 3720 ng·h/mL
AUC(0-t) [2, 18]: 3860 ng·h/mL
Cmax [2, 16]: 1350 ng/mL
Cmax [2, 17]: 1350 ng/mL
half-life ([2]; human, plasma, po, t1/2, mean (CV%), induction cohort, healthy subjects, single oral capmatinib 400 mg + rifampicin 600 mg/day, plasma): 666 min
CL/F, geometric mean (geometric CV%) [2, 8]: 103 (29.4) L/h
CL/F, mean (CV%) [2, 8]: 107 (26.1) L/h
Cmax, mean (CV%) [2, 8]: 1460 (43.4) ng/mL
t1/2, geometric mean (geometric CV%) [2, 8]: 10.3 (40.8) h
tmax, median (range) [2, 8]: 0.994 (0.478–2.00) h
CL/F, geometric mean (geometric CV%) [2, 9]: 35.4 (24.3) L/h
CL/F, mean (CV%) [2, 9]: 36.4 (23.7) L/h
tmax, median (range) [2, 9]: 0.994 (0.461–3.00) h
AUCinf geometric mean ratio (90%CI) [2]: 0.335 (0.300–0.374)
AUClast geometric mean ratio (90%CI) [2]: 0.322 (0.294–0.353)
Cmax geometric mean ratio (90%CI) [2]: 0.441 (0.387–0.502)
AUCinf geometric mean ratio (90%CI) ([2]; listed as capmatinib): 0.335
AUClast geometric mean ratio (90%CI) ([2]; listed as capmatinib): 0.322
Cmax geometric mean ratio (90%CI) ([2]; listed as capmatinib): 0.441
Cmax ([5]; read-out: Steady-state Cmax, total): 11.6 µM
Steady-state Cmax, unbound ([5]; unbound): 0.464 µM
